In ChEMBL document CHEMBL1250525, “Structure-activity relationships in 1,4-benzodioxan-related compounds. 10. Novel α1-adrenoreceptor antagonists related to openphendioxan: synthesis, biological evaluation, and α1d computational study” (Bioorg Med Chem, 2010) one finds pKb data, which are given here for two compounds.

What is called pKb is −log10 of the Kb, conventionally taken in molar units.

The target of assay [1] is T1, Alpha-1D adrenergic receptor (Rattus norvegicus) (UniProt P23944).
T1 sequence (whole entry): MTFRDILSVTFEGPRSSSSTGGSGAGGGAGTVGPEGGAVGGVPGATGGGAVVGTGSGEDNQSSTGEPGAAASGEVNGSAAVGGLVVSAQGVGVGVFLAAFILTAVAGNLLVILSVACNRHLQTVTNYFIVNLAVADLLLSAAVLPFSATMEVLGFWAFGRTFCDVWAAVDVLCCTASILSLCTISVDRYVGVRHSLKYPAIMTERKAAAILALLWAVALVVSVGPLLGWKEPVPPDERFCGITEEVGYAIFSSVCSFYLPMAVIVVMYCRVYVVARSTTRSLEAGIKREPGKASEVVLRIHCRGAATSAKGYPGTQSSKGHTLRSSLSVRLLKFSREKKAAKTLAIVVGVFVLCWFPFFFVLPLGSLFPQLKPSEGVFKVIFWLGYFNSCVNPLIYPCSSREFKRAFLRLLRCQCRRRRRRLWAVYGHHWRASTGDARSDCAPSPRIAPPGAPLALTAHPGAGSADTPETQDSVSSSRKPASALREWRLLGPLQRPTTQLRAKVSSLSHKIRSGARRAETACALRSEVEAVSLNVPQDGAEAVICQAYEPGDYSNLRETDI
Description: Antagonist activity at adrenergic Alpha-1D receptor in Wistar rat thoracic aorta assessed as inhibition of (-)-noradrenaline-indcuced contraction. The class given is functional, tissue-based.

Assay [2] deals with T2, Alpha-1A adrenergic receptor (Rattus norvegicus) (UniProt P43140).
T2 sequence (whole entry): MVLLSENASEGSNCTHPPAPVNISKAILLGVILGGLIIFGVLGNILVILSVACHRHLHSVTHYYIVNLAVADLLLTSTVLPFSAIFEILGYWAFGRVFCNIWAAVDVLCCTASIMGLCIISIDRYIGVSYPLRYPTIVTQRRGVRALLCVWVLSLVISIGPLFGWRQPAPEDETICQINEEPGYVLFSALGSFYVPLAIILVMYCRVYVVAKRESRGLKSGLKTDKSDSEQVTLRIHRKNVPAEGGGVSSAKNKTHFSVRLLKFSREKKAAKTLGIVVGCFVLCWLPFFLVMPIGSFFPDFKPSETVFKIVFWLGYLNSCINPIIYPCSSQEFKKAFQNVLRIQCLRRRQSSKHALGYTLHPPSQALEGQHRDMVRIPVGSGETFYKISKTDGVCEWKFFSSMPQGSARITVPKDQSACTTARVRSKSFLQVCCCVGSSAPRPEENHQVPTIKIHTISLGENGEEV
Description: Antagonist activity at adrenergic alpha1A receptor in Wistar rat vas deference assessed as inhibition of (-)-noradrenaline-indcuced contraction. Type of assay: functional. The procedure, abridged:
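Tissue in Tyrode with 0.1 µM cocaine, equilibrated 60 min with washes every 15 min, primed twice with 10 µM noradrenaline. A noradrenaline curve gave the basal response. Antagonist 30 min, then 30 min washing, then a new agonist curve.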

For assay [3], the target named is T3, Alpha-1B adrenergic receptor (Rattus norvegicus) (UniProt P15823).
T3 sequence (whole entry): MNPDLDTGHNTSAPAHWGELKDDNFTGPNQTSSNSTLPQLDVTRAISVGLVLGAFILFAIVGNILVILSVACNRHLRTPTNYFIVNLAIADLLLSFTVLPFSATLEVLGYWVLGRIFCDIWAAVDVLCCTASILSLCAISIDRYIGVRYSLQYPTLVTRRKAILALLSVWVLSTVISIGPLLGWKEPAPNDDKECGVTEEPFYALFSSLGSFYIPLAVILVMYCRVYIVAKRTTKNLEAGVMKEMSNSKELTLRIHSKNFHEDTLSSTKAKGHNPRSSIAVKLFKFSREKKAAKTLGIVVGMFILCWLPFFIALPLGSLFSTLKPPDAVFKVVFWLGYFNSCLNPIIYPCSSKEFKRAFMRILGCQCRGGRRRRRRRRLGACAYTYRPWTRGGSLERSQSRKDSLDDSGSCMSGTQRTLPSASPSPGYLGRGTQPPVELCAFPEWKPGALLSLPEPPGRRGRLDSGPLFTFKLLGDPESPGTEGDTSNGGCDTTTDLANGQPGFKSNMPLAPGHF
Description: Antagonist activity at adrenergic Alpha-1B receptor in Wistar rat spleen assessed as inhibition of […]-indcuced contraction. The class given is functional, tissue-based.

For the compound `COc1cccc(OC)c1OCCNCCOc1ccccc1OCc1ccccc1`, the negative-log Kb (pKb) was determined as 9.37 in assay [1], 8.39 in assay [2] and 8.3 in assay [3].
In the case of `COc1cccc(OC)c1OCCNCC1COc2ccccc2O1` (stereo unspecified), the results for the pKb in assay [1], in assay [2] and in assay [3] were 8.8, 9.51 and 8.16, respectively.
